According to ChEMBL document CHEMBL1833861 (J Med Chem, 2011):
The source made the active and inactive calls. The calls are words filed in the database; no cut-off is given here.

Experiments:
[1] = tested on: Mus musculus; assay: Antidepressant activity in BALB/cJ mouse assessed as decrease in immobility time at 3 mg/kg, ip after 30 mins by forced swim test; assay type: functional, organism-based; set-up: dose 3 mg/kg
How it was run: (§1)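 Male BALB/cJ mice, 8–10 weeks old; compound in injectable water given ip at 10 mL/kg. Sertraline (10 or 20 mg/kg) served as positive control. 30 min post-dose, each mouse placed in a glass cylinder with 12 cm of 23 ± 1 °C water; immobility (floating) timed over a 6 min trial. n = 10/group; ANOVA with post hoc test.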

[2] = tested on: Mus musculus; assay: Antidepressant activity in BALB/cJ mouse assessed as decrease in immobility time at 10 mg/kg, po after 30 mins by forced swim test; assay type: functional, organism-based; set-up: dose 10 mg/kg
How it was run: (§2)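 Male BALB/cJ mice, 8–10 weeks old, dosed by oral gavage with compound in injectable water (10 mL/kg). Sertraline served as positive control. Forced swim begins 30 min after dosing, in a cylinder with 12 cm of 23 ± 1 °C water; total immobility recorded over 6 min. ANOVA followed by Newman-Keuls post hoc test.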

[3] = tested on: Mus musculus; assay: Antidepressant activity in BALB/cJ mouse assessed as decrease in immobility time at 1 mg/kg, ip after 30 mins by forced swim test; assay type: functional, organism-based; set-up: dose 1 mg/kg; how it was run: as §1
[4] = tested on: Mus musculus; assay: Ex vivo receptor occupancy at beta2 nAChR in BALB/cJ mouse brain at 3 mg/kg, ip after 30 mins; assay type: functional; settings: route intraperitoneal
How it was run: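 Male BALB/cJ mice, 8–10 weeks old, dosed IP at 3 mg/kg (water vehicle, 10 mL/kg); vehicle controls received water. Brains collected 30 min after dosing, matching the forced-swim timing. β2* nAChR occupancy measured ex vivo in thalamus.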

[5] = molecular target: T1, Neuronal acetylcholine receptor; alpha4/beta2 (Homo sapiens, UniProt P17787+P43681); assay: Antagonist activity at human alpha4beta2 nAChR expressed in SH-EP1 cells assessed as inhibition of carbamylcholine-induced 86Rb+ ion efflux by liquid scintillation counting relative to mecamylamine; assay type: functional, cell-based
T1 sequence (P17787 whole entry): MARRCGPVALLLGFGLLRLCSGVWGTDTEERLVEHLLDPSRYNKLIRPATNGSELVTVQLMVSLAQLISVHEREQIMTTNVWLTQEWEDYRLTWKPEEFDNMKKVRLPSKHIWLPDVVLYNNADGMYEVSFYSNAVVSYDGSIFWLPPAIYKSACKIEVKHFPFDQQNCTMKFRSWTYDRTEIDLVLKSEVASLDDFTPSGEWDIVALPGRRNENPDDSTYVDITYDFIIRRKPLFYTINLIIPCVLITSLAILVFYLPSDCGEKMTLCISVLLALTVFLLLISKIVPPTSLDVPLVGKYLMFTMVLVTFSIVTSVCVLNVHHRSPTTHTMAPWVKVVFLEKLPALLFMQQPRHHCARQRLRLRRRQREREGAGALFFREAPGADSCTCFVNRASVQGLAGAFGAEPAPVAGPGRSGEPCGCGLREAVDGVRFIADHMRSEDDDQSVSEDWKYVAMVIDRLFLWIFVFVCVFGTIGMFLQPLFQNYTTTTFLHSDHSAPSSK
T1 sequence (P43681 whole entry): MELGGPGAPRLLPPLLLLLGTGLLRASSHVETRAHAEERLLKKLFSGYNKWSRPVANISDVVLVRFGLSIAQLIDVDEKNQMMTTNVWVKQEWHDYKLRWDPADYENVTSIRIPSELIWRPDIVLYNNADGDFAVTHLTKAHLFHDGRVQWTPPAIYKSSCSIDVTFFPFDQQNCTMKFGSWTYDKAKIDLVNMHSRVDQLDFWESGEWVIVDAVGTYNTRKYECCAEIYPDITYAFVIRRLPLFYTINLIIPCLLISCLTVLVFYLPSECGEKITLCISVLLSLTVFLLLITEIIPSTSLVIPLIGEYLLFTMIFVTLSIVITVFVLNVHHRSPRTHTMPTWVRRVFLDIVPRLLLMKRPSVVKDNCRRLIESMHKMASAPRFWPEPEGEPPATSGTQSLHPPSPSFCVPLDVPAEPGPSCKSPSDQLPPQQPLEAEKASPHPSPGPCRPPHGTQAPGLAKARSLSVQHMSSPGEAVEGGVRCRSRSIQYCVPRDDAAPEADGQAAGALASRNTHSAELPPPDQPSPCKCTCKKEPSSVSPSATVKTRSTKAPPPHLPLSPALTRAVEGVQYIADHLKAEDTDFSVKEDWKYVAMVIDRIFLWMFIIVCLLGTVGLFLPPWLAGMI

[6] = molecular target: Histamine H2 receptor (Homo sapiens) (UniProt P25021); assay: Binding affinity to histamine H2 receptor at 10 uM by radioligand displacement assay
Histamine H2 receptor (Homo sapiens), sequence (P25021 whole entry): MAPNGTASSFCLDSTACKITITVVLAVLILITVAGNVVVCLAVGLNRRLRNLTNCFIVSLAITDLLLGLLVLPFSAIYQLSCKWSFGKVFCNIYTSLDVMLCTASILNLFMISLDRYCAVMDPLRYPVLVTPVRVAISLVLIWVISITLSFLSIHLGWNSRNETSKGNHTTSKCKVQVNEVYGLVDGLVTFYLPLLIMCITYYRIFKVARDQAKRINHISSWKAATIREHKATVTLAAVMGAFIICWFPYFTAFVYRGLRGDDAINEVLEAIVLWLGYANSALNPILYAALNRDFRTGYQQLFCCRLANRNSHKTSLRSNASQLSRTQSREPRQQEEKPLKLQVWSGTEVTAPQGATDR

[7] = molecular target: D(1B) dopamine receptor (Homo sapiens) (UniProt P21918); assay: Binding affinity to dopamine D5 receptor at 10 uM by radioligand displacement assay
[8] = molecular target: Neuronal acetylcholine receptor; alpha4/beta4 (Rattus norvegicus, UniProt P09483+P12392); assay: Displacement of [3H]epibatidine from rat alpha4beta4 nAChR receptor; assay type: protein-complex assay
[9] = molecular target: Alpha-1A adrenergic receptor (Homo sapiens) (UniProt P35348); assay: Binding affinity to alpha1A adrenergic receptor at 10 uM by radioligand displacement assay
[10] = molecular target: Histamine H4 receptor (Homo sapiens) (UniProt Q9H3N8); assay: Binding affinity to histamine H4 receptor at 10 uM by radioligand displacement assay
[11] = molecular target: Muscarinic acetylcholine receptor M3 (Homo sapiens) (UniProt P20309); assay: Binding affinity to muscarinic M3 receptor at 10 uM by radioligand displacement assay
[12] = Binding affinity to GABAA receptor at 10 uM by radioligand displacement assay
[13] = molecular target: Alpha-1B adrenergic receptor (Homo sapiens) (UniProt P35368); assay: Binding affinity to Alpha-1B adrenergic receptor at 10 uM by radioligand displacement assay
[14] = molecular target: 5-hydroxytryptamine receptor 7 (Homo sapiens) (UniProt P34969); assay: Binding affinity to 5HT7 receptor at 10 uM by radioligand displacement assay
[15] = Binding affinity to 5HT3 receptor at 10 uM by radioligand displacement assay
[16] = molecular target: T1, Neuronal acetylcholine receptor; alpha4/beta2; assay: Agonist activity at human alpha4beta2 nAChR expressed in human SH-EP1 cells assessed as increase of carbamylcholine-induced 86Rb+ ion efflux by liquid scintillation counting; assay type: functional, cell-based
[17] = molecular target: Alpha-1D adrenergic receptor (Homo sapiens) (UniProt P25100); assay: Binding affinity to Alpha-1D adrenergic receptor at 10 uM by radioligand displacement assay
Alpha-1D adrenergic receptor (Homo sapiens), sequence (P25100 whole entry): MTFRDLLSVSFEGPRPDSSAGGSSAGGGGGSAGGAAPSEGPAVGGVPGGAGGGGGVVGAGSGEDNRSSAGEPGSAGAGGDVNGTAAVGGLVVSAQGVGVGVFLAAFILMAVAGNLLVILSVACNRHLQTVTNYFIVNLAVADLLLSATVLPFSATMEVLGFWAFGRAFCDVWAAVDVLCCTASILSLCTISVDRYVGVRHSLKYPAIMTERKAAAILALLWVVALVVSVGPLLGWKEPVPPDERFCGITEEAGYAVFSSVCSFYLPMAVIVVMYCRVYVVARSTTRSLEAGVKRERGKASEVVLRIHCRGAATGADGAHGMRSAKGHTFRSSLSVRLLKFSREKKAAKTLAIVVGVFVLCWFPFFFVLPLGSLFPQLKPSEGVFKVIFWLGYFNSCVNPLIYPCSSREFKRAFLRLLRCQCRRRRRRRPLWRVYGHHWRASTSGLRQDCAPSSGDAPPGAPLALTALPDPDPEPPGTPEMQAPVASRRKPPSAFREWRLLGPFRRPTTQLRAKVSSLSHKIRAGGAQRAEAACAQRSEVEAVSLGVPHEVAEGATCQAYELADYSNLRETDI

[18] = tested on: Plasma; assay: Plasma protein binding in CD1 mouse at 10 uM; assay type: ADME, cell-free
[19] = molecular target: Beta-1 adrenergic receptor (Homo sapiens) (UniProt P08588); assay: Binding affinity to beta1 adrenergic receptor at 10 uM by radioligand displacement assay
[20] = molecular target: Delta-type opioid receptor (Homo sapiens) (UniProt P41143); assay: Binding affinity to delta opioid receptor at 10 uM by radioligand displacement assay
[21] = species: Rattus norvegicus; assay: Selectivity ratio of Ki for rat alpha4beta2 nAChR over Ki for rat alpha3beta4 nAChR
[22] = molecular target: 5-hydroxytryptamine receptor 1D (Homo sapiens) (UniProt P28221); assay: Binding affinity to 5HT1D receptor at 10 uM by radioligand displacement assay
[23] = molecular target: Alpha-2B adrenergic receptor (Homo sapiens) (UniProt P18089); assay: Binding affinity to alpha2B adrenergic receptor at 10 uM by radioligand displacement assay
[24] = Binding affinity to sigma2 receptor at 10 uM by radioligand displacement assay
[25] = molecular target: Sodium-dependent noradrenaline transporter (Homo sapiens) (UniProt P23975); assay: Binding affinity to NET at 10 uM by radioligand displacement assay
[26] = molecular target: Alpha-2A adrenergic receptor (Homo sapiens) (UniProt P08913); assay: Binding affinity to alpha2A adrenergic receptor at 10 uM by radioligand displacement assay
[27] = molecular target: Alpha-2C adrenergic receptor (Homo sapiens) (UniProt P18825); assay: Binding affinity to Alpha-2C adrenergic receptor at 10 uM by radioligand displacement assay
[28] = molecular target: Mu-type opioid receptor (Homo sapiens) (UniProt P35372); assay: Binding affinity to MOR at 10 uM by radioligand displacement assay
[29] = Binding affinity to rat benzodiazepine receptor at 10 uM by radioligand displacement assay
[30] = molecular target: D(3) dopamine receptor (Homo sapiens) (UniProt P35462); assay: Binding affinity to dopamine D3 receptor at 10 uM by radioligand displacement assay
[31] = molecular target: 5-hydroxytryptamine receptor 6 (Homo sapiens) (UniProt P50406); assay: Binding affinity to 5HT6 receptor at 10 uM by radioligand displacement assay
[32] = molecular target: Neuronal acetylcholine receptor; alpha3/beta4 (Rattus norvegicus, UniProt P04757+P12392); assay: Displacement of [3H]epibatidine from rat alpha3beta4 nAChR receptor; assay type: protein-complex assay
[33] = molecular target: Sodium-dependent serotonin transporter (Homo sapiens) (UniProt P31645); assay: Binding affinity to SERT at 10 uM by radioligand displacement assay
[34] = molecular target: T2, Neuronal acetylcholine receptor; alpha4/beta2 (Rattus norvegicus, UniProt P09483+P12390); assay: Displacement of [3H]epibatidine from rat alpha4beta2 receptor expressed in HEK cells; assay type: cell-based, HEK293
T2 sequence (P09483 whole entry): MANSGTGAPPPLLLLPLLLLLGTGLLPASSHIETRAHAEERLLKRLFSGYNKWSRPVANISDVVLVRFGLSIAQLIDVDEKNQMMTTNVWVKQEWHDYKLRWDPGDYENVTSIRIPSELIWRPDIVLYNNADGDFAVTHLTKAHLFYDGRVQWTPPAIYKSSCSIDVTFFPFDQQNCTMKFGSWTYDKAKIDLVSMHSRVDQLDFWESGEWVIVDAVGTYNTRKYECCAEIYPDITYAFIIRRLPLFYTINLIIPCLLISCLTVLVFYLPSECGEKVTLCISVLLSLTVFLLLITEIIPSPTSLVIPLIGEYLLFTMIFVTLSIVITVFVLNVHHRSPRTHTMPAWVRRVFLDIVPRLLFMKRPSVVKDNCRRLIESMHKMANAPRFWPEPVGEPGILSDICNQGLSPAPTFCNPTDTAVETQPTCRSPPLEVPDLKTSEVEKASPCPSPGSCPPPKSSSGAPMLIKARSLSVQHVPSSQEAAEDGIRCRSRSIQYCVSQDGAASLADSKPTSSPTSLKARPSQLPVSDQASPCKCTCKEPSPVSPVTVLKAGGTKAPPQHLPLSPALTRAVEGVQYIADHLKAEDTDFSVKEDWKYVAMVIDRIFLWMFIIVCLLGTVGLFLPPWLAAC
T2 sequence (P12390 whole entry): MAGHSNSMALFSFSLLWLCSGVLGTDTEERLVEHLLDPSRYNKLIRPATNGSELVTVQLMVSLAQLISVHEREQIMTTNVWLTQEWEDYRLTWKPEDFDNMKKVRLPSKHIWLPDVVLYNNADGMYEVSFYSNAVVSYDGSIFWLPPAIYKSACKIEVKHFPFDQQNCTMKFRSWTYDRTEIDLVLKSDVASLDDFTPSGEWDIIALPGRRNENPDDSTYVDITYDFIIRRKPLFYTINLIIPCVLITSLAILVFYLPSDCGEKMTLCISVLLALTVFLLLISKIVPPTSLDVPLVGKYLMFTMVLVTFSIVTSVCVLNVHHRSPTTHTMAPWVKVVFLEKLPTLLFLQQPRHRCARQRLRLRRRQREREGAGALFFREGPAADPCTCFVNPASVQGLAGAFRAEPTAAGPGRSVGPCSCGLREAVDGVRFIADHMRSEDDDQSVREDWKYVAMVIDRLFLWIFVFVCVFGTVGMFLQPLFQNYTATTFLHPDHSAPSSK
How it was run: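 Competition binding of [3H]epibatidine to membrane fractions from HEK cells stably transfected with rat α4 and β2 subunits; Ki values for blockade of specific binding.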

[35] = tested on: Liver microsomes; assay: Metabolic stability in human liver microsomes at 1 uM; assay type: ADME, Microsome
[36] = molecular target: 5-hydroxytryptamine receptor 2B (Homo sapiens) (UniProt P41595); assay: Binding affinity to 5HT2B receptor at 10 uM by radioligand displacement assay
[37] = molecular target: Muscarinic acetylcholine receptor M2 (Homo sapiens) (UniProt P08172); assay: Binding affinity to muscarinic M2 receptor at 10 uM by radioligand displacement assay
[38] = molecular target: Neuronal acetylcholine receptor; alpha2/beta2 (Rattus norvegicus, UniProt P12389+P12390); assay: Displacement of [3H]epibatidine from rat alpha2beta2 receptor; assay type: protein-complex assay
[39] = Inhibition of cytochrome P450; assay type: ADME
How it was run: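 Inhibitory potential tested against nine different CYP450 enzymes.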

[40] = molecular target: D(4) dopamine receptor (Homo sapiens) (UniProt P21917); assay: Binding affinity to dopamine D4 receptor at 10 uM by radioligand displacement assay
[41] = molecular target: Neuronal acetylcholine receptor; alpha2/beta4 (Rattus norvegicus, UniProt P12389+P12392); assay: Displacement of [3H]epibatidine from rat alpha2beta4 receptor; assay type: protein-complex assay
[42] = molecular target: Sigma non-opioid intracellular receptor 1 (Homo sapiens) (UniProt Q99720); assay: Binding affinity to sigma1 receptor at 10 uM by radioligand displacement assay
[43] = molecular target: 5-hydroxytryptamine receptor 1E (Homo sapiens) (UniProt P28566); assay: Binding affinity to 5HT1E receptor at 10 uM by radioligand displacement assay
5-hydroxytryptamine receptor 1E (Homo sapiens), sequence (P28566 whole entry): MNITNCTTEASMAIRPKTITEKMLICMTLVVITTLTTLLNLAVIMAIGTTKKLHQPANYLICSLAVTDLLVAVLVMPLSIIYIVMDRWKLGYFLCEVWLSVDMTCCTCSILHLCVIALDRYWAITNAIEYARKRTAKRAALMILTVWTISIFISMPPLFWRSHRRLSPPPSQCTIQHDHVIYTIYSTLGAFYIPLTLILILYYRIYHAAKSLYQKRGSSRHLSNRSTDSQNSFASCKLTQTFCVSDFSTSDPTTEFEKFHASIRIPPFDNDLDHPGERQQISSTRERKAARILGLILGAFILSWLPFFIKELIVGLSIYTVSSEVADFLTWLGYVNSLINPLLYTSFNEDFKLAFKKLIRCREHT

[44] = molecular target: Histamine H3 receptor (Homo sapiens) (UniProt Q9Y5N1); assay: Binding affinity to histamine H3 receptor at 10 uM by radioligand displacement assay
[45] = molecular target: T1, Neuronal acetylcholine receptor; alpha4/beta2; assay: Agonist activity at human alpha4beta2 nAChR expressed in human SH-EP1 cells assessed as increase of carbamylcholine-induced 86Rb+ ion efflux by liquid scintillation counting relative to carbamylcholine; assay type: functional, cell-based
[46] = tested on: Mus musculus; assay: Antidepressant activity in BALB/cJ mouse assessed as decrease in immobility time at 1 mg/kg, po after 30 mins by forced swim test; assay type: functional, organism-based; set-up: dose 1 mg/kg; how it was run: as §2
[47] = molecular target: 5-hydroxytryptamine receptor 1A (Homo sapiens) (UniProt P08908); assay: Binding affinity to 5HT1A receptor at 10 uM by radioligand displacement assay
[48] = molecular target: T1, Neuronal acetylcholine receptor; alpha4/beta2; assay: Antagonist activity at human alpha4beta2 nAChR expressed in SH-EP1 cells assessed as inhibition of carbamylcholine-induced 86Rb+ ion efflux by liquid scintillation counting; assay type: functional, cell-based
[49] = molecular target: Muscarinic acetylcholine receptor M4 (Homo sapiens) (UniProt P08173); assay: Binding affinity to muscarinic M4 receptor at 10 uM by radioligand displacement assay
[50] = molecular target: T2, Neuronal acetylcholine receptor; alpha4/beta2; assay: Displacement of [3H]epibatidine from rat alpha4beta2 nAChR receptor; assay type: protein-complex assay
[51] = molecular target: T3, Kappa-type opioid receptor (Homo sapiens, UniProt P41145); assay: Binding affinity to kappa opioid receptor at 10 uM by radioligand displacement assay
T3 sequence (P41145 whole entry): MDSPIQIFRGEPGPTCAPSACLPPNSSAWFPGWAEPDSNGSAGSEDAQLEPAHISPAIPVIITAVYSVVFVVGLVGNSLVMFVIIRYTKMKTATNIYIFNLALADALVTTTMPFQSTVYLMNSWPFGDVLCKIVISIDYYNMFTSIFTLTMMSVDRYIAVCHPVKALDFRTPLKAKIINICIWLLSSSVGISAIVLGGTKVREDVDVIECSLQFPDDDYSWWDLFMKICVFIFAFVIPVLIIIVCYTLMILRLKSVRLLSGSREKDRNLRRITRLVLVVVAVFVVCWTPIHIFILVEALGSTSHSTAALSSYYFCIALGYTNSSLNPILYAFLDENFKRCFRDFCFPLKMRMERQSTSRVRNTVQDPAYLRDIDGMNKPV

[52] = molecular target: T3, Kappa-type opioid receptor; assay: Binding affinity to kappa opioid receptor by radioligand displacement assay
[53] = molecular target: D(2) dopamine receptor (Homo sapiens) (UniProt P14416); assay: Binding affinity to dopamine D2 receptor at 10 uM by radioligand displacement assay
[54] = tested on: Liver; assay: Metabolic stability in mouse liver microsomes at 1 uM; assay type: ADME, Microsome
[55] = molecular target: Muscarinic acetylcholine receptor M1 (Homo sapiens) (UniProt P11229); assay: Binding affinity to muscarinic M1 receptor at 10 uM by radioligand displacement assay
Muscarinic acetylcholine receptor M1 (Homo sapiens), sequence (P11229 whole entry): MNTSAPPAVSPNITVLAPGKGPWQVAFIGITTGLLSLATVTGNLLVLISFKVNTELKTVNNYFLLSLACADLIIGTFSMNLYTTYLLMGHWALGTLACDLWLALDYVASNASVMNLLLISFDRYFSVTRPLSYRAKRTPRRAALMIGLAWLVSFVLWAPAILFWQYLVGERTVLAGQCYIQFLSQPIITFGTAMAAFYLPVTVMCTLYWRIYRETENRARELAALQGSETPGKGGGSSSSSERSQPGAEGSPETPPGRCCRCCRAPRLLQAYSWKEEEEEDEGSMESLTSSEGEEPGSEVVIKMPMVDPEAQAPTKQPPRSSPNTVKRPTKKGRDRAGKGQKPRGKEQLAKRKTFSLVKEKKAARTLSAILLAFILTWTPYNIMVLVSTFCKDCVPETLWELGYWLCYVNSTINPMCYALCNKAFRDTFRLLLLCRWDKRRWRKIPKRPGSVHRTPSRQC

[56] = molecular target: 5-hydroxytryptamine receptor 1B (Homo sapiens) (UniProt P28222); assay: Binding affinity to 5HT1B receptor at 10 uM by radioligand displacement assay
[57] = molecular target: Neuronal acetylcholine receptor; alpha3/beta2 (Rattus norvegicus, UniProt P04757+P12390); assay: Displacement of [3H]epibatidine from rat alpha3beta2 receptor; assay type: protein-complex assay
[58] = molecular target: Beta-2 adrenergic receptor (Homo sapiens) (UniProt P07550); assay: Binding affinity to beta2 adrenergic receptor at 10 uM by radioligand displacement assay
[59] = molecular target: 5-hydroxytryptamine receptor 2A (Homo sapiens) (UniProt P28223); assay: Binding affinity to 5HT2A receptor at 10 uM by radioligand displacement assay
[60] = molecular target: 5-hydroxytryptamine receptor 2C (Homo sapiens) (UniProt P28335); assay: Binding affinity to 5HT2C receptor at 10 uM by radioligand displacement assay
[61] = molecular target: D(1A) dopamine receptor (Homo sapiens) (UniProt P21728); assay: Binding affinity to dopamine D1 receptor at 10 uM by radioligand displacement assay
D(1A) dopamine receptor (Homo sapiens), sequence (P21728 whole entry): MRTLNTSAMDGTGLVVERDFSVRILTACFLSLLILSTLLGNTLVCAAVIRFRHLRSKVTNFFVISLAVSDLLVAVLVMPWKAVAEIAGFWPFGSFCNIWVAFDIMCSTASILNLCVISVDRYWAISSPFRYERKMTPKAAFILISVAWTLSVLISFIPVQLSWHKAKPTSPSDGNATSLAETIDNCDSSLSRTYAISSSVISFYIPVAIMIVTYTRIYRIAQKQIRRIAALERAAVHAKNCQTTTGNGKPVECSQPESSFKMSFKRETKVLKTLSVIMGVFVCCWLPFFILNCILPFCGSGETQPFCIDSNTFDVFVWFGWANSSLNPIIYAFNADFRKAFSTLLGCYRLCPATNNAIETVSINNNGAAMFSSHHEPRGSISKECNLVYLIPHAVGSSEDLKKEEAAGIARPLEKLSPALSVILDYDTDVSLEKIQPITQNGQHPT

[62] = tested on: Mus musculus; assay: Antidepressant activity in BALB/cJ mouse assessed as decrease in immobility time at 3 mg/kg, po after 30 mins by forced swim test; assay type: functional, organism-based; set-up: dose 3 mg/kg; how it was run: as §2

Cl.OCCc1cc(-c2cncc(OC[C@@H]3CCN3)c2)on1
Activity [1]: Active
Activity [2]: Active
Activity [3]: Active
Activity [4]: 60%

Cl.OCCCc1cc(-c2cncc(OC[C@@H]3CCN3)c2)on1
Efficacy [5]: 68%
inhibition [6]: 42.6%
inhibition [7]: -1.8%
Ki [8]: 182 nM
inhibition [9]: -9.5%
inhibition [10]: -4.4%
inhibition [11]: -6.8%
inhibition [12]: 26.9%
inhibition [13]: -0.4%
inhibition [14]: 16.2%
inhibition [15]: 18.8%
EC50 [16]: 36 nM
inhibition [17]: 2.9%
PPB [18]: 26%
inhibition [19]: -3.2%
inhibition [20]: 6.4%
Ratio Ki [21]: 15000
inhibition [22]: 7.1%
inhibition [23]: 10.8%
inhibition [24]: -4.3%
inhibition [25]: 14.2%
inhibition [26]: -0.5%
inhibition [27]: 22%
inhibition [28]: 14.2%
inhibition [29]: 21.7%
inhibition [30]: 15.3%
inhibition [31]: 22.3%
Ki [32]: > 10 µM
inhibition [33]: -0.6%
Ki [34]: 0.67 nM
Stability [35]: Stable
inhibition [36]: 17.7%
inhibition [37]: 11.4%
Ki [38]: 0.9 nM
Activity [1]: Active
inhibition (INH) [39]: Not Active
Activity [2]: Active
inhibition [40]: 19.8%
Ki [41]: 1410 nM
inhibition [42]: 25.9%
inhibition [43]: 4.1%
inhibition [44]: 6.2%
Efficacy [45]: 13%
Activity [46]: inactive
inhibition [47]: 0.3%
IC50 [48]: 61 nM
inhibition [49]: 2%
Ki [50]: 0.67 nM
inhibition [51]: 20%
Ki [52]: > 10 µM
inhibition [53]: 19.8%
Stability [54]: Stable
inhibition [55]: 2%
inhibition [56]: -9.9%
Ki [57]: 16 nM
inhibition [58]: -1%
inhibition [59]: 22.2%
Activity [3]: inactive
inhibition [60]: 14.6%
inhibition [61]: -3.3%
Activity [62]: inactive
